# Data published in ChEMBL document CHEMBL1121393, “Synthesis and biological activity of flavipucine analogues” (1980).
# Key:
# Assay type in all cases: functional
# Escherichia coli = test: Tested in vitro for antibacterial activity against Escherichia coli
# Procedure, shortened: (§1)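 MICs determined by twofold agar dilution in nutrient agar with 0.2% yeast extract. Organisms were inoculated onto the plates with a Steers multiple inoculator.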
# Alternaria solani = test: Tested for antifungal activity against Alternaria solani
# Staphylococcus aureus = test: Tested in vitro for antibacterial activity against Staphylococcus aureus; procedure, shortened: as §1
# Pseudomonas aeruginosa = test: Tested in vitro for antibacterial activity against Pseudomonas aeruginosa; procedure, shortened: as §1
# Klebsiella aerogenes = test: Tested in vitro for antibacterial activity against Aerobacter aerogenes; procedure, shortened: as §1
# Proteus vulgaris = test: Tested in vitro for antibacterial activity against Proteus volgaris; procedure, shortened: as §1
# [1] = system: Bordetella bronchiseptica; test: Tested in vitro for antibacterial activity against Bordetella bronchiseptica; procedure, shortened: as §1
# Aspergillus niger = test: Tested for antifungal activity against Aspergillus niger
# Aureobasidium pullulans = test: Tested for antifungal activity against Pullaria pullulans
# Klebsiella pneumoniae = test: Tested in vitro for antibacterial activity against Klebsiella pneumoniae; procedure, shortened: as §1
MIC (Escherichia coli),MIC (Alternaria solani),MIC (Staphylococcus aureus),MIC (Pseudomonas aeruginosa),MIC (Klebsiella aerogenes),MIC (Proteus vulgaris),MIC [1],MIC (Aspergillus niger),MIC (Aureobasidium pullulans),MIC (Klebsiella pneumoniae),SMILES
50 mg/L,> 100 mg/L,100 mg/L,50 mg/L,> 100 mg/L,> 100 mg/L,> 100 mg/L,> 100 mg/L,> 100 mg/L,> 100 mg/L,CC(=O)[C@H]1O[C@@]12C(=O)C=C(C)NC2=O
> 100 mg/L,0.2 mg/L,0.8 mg/L,–,–,–,0.8 mg/L,1.6 mg/L,0.2 mg/L,> 100 mg/L,CCCCCCCCCC(=O)[C@@H]1O[C@@]12C(=O)C=C(C)NC2=O
50 mg/L,25 mg/L,6.3 mg/L,> 100 mg/L,> 100 mg/L,3.1 mg/L,50 mg/L,> 100 mg/L,–,6.3 mg/L,CC1=CC(=O)[C@@]2(O[C@@H]2C(=O)CC(C)C)C(=O)N1
> 100 mg/L,12.5 mg/L,25 mg/L,> 100 mg/L,> 100 mg/L,12.5 mg/L,100 mg/L,> 100 mg/L,–,100 mg/L,CC1=CC(=O)[C@@]2(O[C@H]2C(=O)CC(C)C)C(=O)N1C
50 mg/L,100 mg/L,4.7 mg/L,> 100 mg/L,100 mg/L,4.7 mg/L,33.9 mg/L,> 100 mg/L,> 100 mg/L,4.7 mg/L,CC1=CC(=O)C2(OC2C(=O)CC(C)C)C(=O)N1 (stereo unspecified)
> 100 mg/L,> 100 mg/L,> 100 mg/L,> 100 mg/L,> 100 mg/L,> 100 mg/L,> 100 mg/L,> 100 mg/L,> 100 mg/L,> 100 mg/L,CC(=O)[C@@H]1O[C@@]12C(=O)C=C(C)NC2=O
> 100 mg/L,0.2 mg/L,0.4 mg/L,–,–,12.5 mg/L,3.1 mg/L,0.2 mg/L,0.2 mg/L,> 100 mg/L,CCCCCCCCCC(=O)[C@H]1O[C@@]12C(=O)C=C(C)NC2=O
> 100 mg/L,3.1 mg/L,25 mg/L,50 mg/L,25 mg/L,50 mg/L,50 mg/L,25 mg/L,6.3 mg/L,50 mg/L,CC(C)CC(=O)C1OC12C(=O)CC(C)(C)CC2=O (stereo unspecified)
100 mg/L,6.3 mg/L,12.5 mg/L,> 100 mg/L,> 100 mg/L,6.3 mg/L,100 mg/L,50 mg/L,–,50 mg/L,CC1=CC(=O)[C@@]2(O[C@@H]2C(=O)CC(C)C)C(=O)N1C
50 mg/L,50 mg/L,6.3 mg/L,> 100 mg/L,100 mg/L,6.3 mg/L,50 mg/L,> 100 mg/L,–,6.3 mg/L,CC1=CC(=O)[C@@]2(O[C@H]2C(=O)CC(C)C)C(=O)N1
